Measurements taken from the array DNA melting data of Ke et al. (doi:10.1101/2024.01.08.574731).

Legend:
[1] = melting temperature; fluorescence melt of hairpins on a sequencing array, two-state fit, raised by 9.35 °C to match UV melts; conditions: sodium 0.088 M
In short: (§1)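 In 50 mM Na-HEPES pH 8.0 containing 25 mM NaCl, hairpins from the library on a sequenced MiSeq flow cell were imaged for Cy3 fluorescence at 2.5 °C steps up to 60 °C, with Cy3 and quencher oligos annealed. After normalisation to pre-quench Cy3 and to control constructs, two-state fits with bootstrapping gave melting temperature and folding enthalpy. Four replicates were combined by inverse-variance weighting, and fitted temperatures were shifted up by 9.35 °C to match UV melts.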

[2] = folding enthalpy; higher = less favourable; fluorescence melt of hairpins on a sequencing array, two-state fit; conditions: sodium 0.088 M
In short: as §1

Sequence | Tm [1] [°C] | folding enthalpy [2] [kcal/mol]
GATCGTCTTAACGATC ((((((....)))))) | 58.5 | -41.3
GATCGTCTTCACGATC ((((((....)))))) | 53.4 | -45.7
GATCGTGATAACGATC ((((((....)))))) | 63.6 | -40.2
GATCGTGCAAACGATC ((((((....)))))) | 66.9 | -33
GATCGTGCACACGATC ((((((....)))))) | 64.7 | -41.3
GATCGTGCCCACGATC ((((((....)))))) | 59.7 | -39.8
GATCGTGCTCACGATC ((((((....)))))) | 58.9 | -48.2
GATCGTGCTGACGATC ((((((....)))))) | 55.8 | -36.4
GATCGTGGAAACACGATC (((((((....))))))) | 66.3 | -41.2
GATCGTGGAAACATGGTC ((.(.((....)).).)) | 32.7 | -20.4
GATCGTGGAACGATC ((((((...)))))) | 66.8 | -35.7
GATCGTGGAGACGATC ((((((....)))))) | 57.8 | -42.4
GATCGTGGCACGATC ((((((...)))))) | 59.8 | -45.8
GATCGTGGGAACGATC ((((((....)))))) | 61 | -38.5
GATCGTGGGGACGATC ((((((....)))))) | 54.3 | -36.2
GATCGTGTCACGATC ((((((...)))))) | 59.3 | -38.2
GATCGTGTCGACGATC ((((((....)))))) | 60.3 | -33.9
GATCGTGTTAACGATC ((((((....)))))) | 66.9 | -36
GATCGTGTTCACGATC ((((((....)))))) | 58.8 | -44.2
GATCGTTACCACGATC ((((((....)))))) | 54.3 | -45.6

Sequence | Tm [1] [°C] | folding enthalpy [2] [kcal/mol]
GATCGTTAGACGATC ((((((...)))))) | 52.9 | -34.8
GATCGTTATACGATC ((((((...)))))) | 57.9 | -36.4
GATCGTTCCACGATC ((((((...)))))) | 59.6 | -40.1
GATCGTTCCTACGATC ((((((....)))))) | 56.7 | -41.9
GATCGTTCTCACGATC ((((((....)))))) | 54.8 | -40.8
GATCGTTGATACGATC ((((((....)))))) | 54.3 | -35.3
GATCGTTGCTACGATC ((((((....)))))) | 56.3 | -35.9
GATCGTTGTTACGATC ((((((....)))))) | 57.4 | -37.7
GATCGTTTCAACGATC ((((((....)))))) | 59.7 | -42
GATCGTTTCGACGATC ((((((....)))))) | 57.7 | -43.1
GATCGTTTCTACGATC ((((((....)))))) | 55.8 | -43
GATCGTTTGCACGATC ((((((....)))))) | 54.7 | -27
GATCGTTTTGACGATC ((((((....)))))) | 57.2 | -40.3
GATCTAAAAGTAGATC ((((((....)))))) | 29.6 | -17.5
GATCTAAACCTAGATC ((((((....)))))) | 39.3 | -33.8
GATCTAAACTAGATC ((((((...)))))) | 36.1 | -23.9
GATCTAACAATAGATC ((((((....)))))) | 33.9 | -17.6
GATCTAACATTAGATC ((((((....)))))) | 39.6 | -22.6
GATCTAACCATAGATC ((((((....)))))) | 38.2 | -31.7
GATCTAACCCTAGATC ((((((....)))))) | 37.5 | -31.1
